Results from ChEMBL document CHEMBL3616400, “Design, Synthesis, and Evaluation of Triazole Derivatives That Induce Nrf2 Dependent Gene Products and Inhibit the Keap1-Nrf2 Protein-Protein Interaction” (J Med Chem, 2015).

Tests used:
[1] = molecular target: T1, Nuclear factor erythroid 2-related factor 2 (Mus musculus) (UniProt Q60795); test: Activation of Nrf2 in mouse Hepa1c1c7 cells assessed as induction of NQO1 production at 10 uM after 24 hrs by MTT colorimetric assay relative to control; format: cell-based
T1 sequence (whole entry): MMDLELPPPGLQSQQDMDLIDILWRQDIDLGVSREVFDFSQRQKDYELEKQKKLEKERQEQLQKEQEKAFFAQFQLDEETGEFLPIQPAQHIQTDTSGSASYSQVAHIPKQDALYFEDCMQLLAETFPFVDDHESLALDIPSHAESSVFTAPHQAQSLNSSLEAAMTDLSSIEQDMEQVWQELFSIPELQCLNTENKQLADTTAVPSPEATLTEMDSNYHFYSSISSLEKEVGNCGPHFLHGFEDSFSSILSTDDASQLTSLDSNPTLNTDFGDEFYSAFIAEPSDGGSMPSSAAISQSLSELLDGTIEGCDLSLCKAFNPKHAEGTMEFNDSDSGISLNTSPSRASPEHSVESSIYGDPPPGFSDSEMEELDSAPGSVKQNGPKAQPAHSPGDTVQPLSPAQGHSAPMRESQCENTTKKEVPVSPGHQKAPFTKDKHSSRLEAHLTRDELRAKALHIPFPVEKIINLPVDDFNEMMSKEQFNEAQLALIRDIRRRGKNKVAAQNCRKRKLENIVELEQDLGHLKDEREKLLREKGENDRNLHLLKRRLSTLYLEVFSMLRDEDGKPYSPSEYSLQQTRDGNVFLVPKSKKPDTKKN
Method in brief: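 Hepa1c1c7 mouse hepatoma cells treated at a fixed 10 µM for 24 h. NQO1 enzyme activity read by colorimetric induction assay and expressed as fold induction over control.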

[2] = molecular target: Keap1/Nrf2 (Homo sapiens) (UniProt Q16236+Q14145); test: Inhibition of kelch domain of Keap1 (unknown origin) interaction to high affinity ETGE motif from Nrf2 unknown origin) at 100 uM by fluorescence polarization assay; format: protein assay
Sequence of Keap1/Nrf2 (Homo sapiens) (Q14145 whole entry, looked up, the tested form may be a part): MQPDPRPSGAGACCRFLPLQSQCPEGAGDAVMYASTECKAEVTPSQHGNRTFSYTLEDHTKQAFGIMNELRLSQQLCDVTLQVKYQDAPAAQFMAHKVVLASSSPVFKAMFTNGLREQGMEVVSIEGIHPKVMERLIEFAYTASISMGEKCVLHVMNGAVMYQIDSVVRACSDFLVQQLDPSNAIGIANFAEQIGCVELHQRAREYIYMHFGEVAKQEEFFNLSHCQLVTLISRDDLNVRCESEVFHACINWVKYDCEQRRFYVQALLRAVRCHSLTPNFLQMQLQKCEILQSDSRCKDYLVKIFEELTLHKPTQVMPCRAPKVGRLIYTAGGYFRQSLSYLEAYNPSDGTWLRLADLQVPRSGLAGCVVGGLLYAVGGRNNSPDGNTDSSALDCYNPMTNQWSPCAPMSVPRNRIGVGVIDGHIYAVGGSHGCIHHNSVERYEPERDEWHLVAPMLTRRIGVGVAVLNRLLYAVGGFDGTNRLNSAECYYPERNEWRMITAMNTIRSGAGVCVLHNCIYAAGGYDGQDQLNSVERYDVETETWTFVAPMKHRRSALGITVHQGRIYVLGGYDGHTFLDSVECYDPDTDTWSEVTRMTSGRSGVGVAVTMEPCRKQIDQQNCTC
Sequence of Keap1/Nrf2 (Homo sapiens) (Q16236 whole entry, looked up, the tested form may be a part): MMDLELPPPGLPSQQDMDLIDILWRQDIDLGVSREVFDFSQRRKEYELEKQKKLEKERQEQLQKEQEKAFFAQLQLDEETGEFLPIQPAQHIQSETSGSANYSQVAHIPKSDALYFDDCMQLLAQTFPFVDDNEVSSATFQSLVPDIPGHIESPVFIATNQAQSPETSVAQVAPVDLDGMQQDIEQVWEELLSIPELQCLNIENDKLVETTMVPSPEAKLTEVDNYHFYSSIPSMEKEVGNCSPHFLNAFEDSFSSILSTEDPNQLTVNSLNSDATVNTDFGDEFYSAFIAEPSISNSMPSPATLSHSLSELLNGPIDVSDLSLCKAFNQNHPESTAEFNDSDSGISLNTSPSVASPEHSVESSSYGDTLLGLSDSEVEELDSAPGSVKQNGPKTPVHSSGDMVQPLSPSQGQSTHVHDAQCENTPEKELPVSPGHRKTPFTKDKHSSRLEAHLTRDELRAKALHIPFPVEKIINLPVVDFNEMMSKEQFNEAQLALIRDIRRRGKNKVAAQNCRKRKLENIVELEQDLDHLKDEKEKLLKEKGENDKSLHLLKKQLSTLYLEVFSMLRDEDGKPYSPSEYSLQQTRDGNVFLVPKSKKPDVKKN
Method in brief: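 Fluorescence polarization competition. Keap1 Kelch domain with fluorescein-labelled ETGE peptide FITC-β-DEETGEF-OH (β = β-alanine). Displacement measured with a fixed 100 µM inhibitor; percent inhibition reported.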

Keap1/Nrf2 = Keap1/Nrf2 (Homo sapiens, UniProt Q14145); test: Inhibition of kelch domain of Keap1 (unknown origin) interaction to high affinity ETGE motif from Nrf2 by fluorescence polarization assay; format: protein assay
Sequence of Keap1/Nrf2 (Q16236 whole entry, the tested form may be a part): as the sequence (Q16236 whole entry, looked up, the tested form may be a part) above
Sequence of Keap1/Nrf2 (Q14145 whole entry, the tested form may be a part): as the sequence (Q14145 whole entry, looked up, the tested form may be a part) above
Method in brief: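 Competitive fluorescence polarization, dose-response format. Keap1 Kelch domain with fluorescein-labelled Nrf2 ETGE peptide FITC-β-DEETGEF-OH. EC50 derived from dose-response curves.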

[3] = molecular target: T1, Nuclear factor erythroid 2-related factor 2 (Mus musculus); test: Activation of Nrf2 in mouse Hepa1c1c7 cells assessed as concentration required to 2 fold induction of NQO1 production after 24 hrs by MTT colorimetric assay; format: cell-based
Method in brief: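 Hepa1c1c7 mouse hepatoma cells exposed to a concentration range for 24 h. NQO1 enzymatic activity measured by colorimetric induction assay. Value reported as CD, the concentration giving a two-fold increase in NQO1 activity.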

fold change (FC) [1] | inhibition [2] [%] | EC50 (Keap1/Nrf2) [µM] | CD [3] [µM] | Compound
1 | 72.6 | – | – | O=[N+]([O-])c1ccc(-c2cn(-c3ccc([N+](=O)[O-])cc3)nn2)cc1
0.98 | 62.2 | – | – | NC(=O)c1cccc(-n2cc(-c3ccc([N+](=O)[O-])cc3)nn2)c1
2.27 | 42.6 | – | – | O=[N+]([O-])c1cccc(-c2cn(-c3cccc(F)c3)nn2)c1
0.84 | 13.7 | – | – | c1cc(-c2cn(-c3cccc(-c4nnn[nH]4)c3)nn2)cc(-c2nnn[nH]2)c1
2.06 | 32 | – | – | NC(=O)c1cccc(-c2cn(-c3cccc([N+](=O)[O-])c3)nn2)c1
0.98 | 52.8 | – | – | N#Cc1cccc(-c2cn(-c3ccc(C(=O)O)cc3)nn2)c1
0.79 | – | – | – | NC(=O)c1ccc(-c2cn(-c3ccc(C(=O)O)cc3)nn2)cc1
1.3 | 24.5 | – | – | CCOc1cccc(-n2cc(-c3cccc(C#N)c3)nn2)c1
1.03 | 51.5 | – | – | Ic1cccc(-n2cc(-c3cccc(-c4nnn[nH]4)c3)nn2)c1
2.56 | 68.2 | 15 | 4.7 | COc1cccc(-n2cc(-c3cccc([N+](=O)[O-])c3)nn2)c1
0.95 | 15.4 | – | – | NC(=O)c1cccc(-n2cc(-c3ccc(C(=O)O)cc3)nn2)c1
0.71 | 78.6 | – | – | NC(=O)c1cccc(-c2cn(-c3cccc(C(=O)O)c3)nn2)c1
0.79 | – | – | – | NC(=O)c1ccc(-c2cn(-c3cccc(C(=O)O)c3)nn2)cc1
2.39 | 19.9 | – | – | N#Cc1cccc(-c2cn(-c3cccc(Cl)c3)nn2)c1
2.33 | 36.8 | – | – | N#Cc1cccc(-n2cc(-c3cccc([N+](=O)[O-])c3)nn2)c1
1.81 | 46.5 | – | – | O=[N+]([O-])c1ccc(-c2cn(-c3cccc([N+](=O)[O-])c3)nn2)cc1
1.14 | 82.3 | – | – | O=C(O)c1cccc(-c2cn(-c3ccc([N+](=O)[O-])cc3)nn2)c1
1 | 70 | – | – | O=C(O)c1ccc(-n2cc(-c3cccc(-c4nnn[nH]4)c3)nn2)cc1
0.89 | 83.8 | – | – | O=C(O)c1ccc(-c2cn(-c3ccc([N+](=O)[O-])cc3)nn2)cc1
2.09 | 65.3 | – | – | NC(=O)c1cccc(-n2cc(-c3cccc([N+](=O)[O-])c3)nn2)c1

fold change (FC) [1] | inhibition [2] [%] | EC50 (Keap1/Nrf2) [µM] | CD [3] [µM] | Compound
2.91 | 65.4 | 12.7 | 2 | CN(C)c1cccc(-n2cc(-c3cccc([N+](=O)[O-])c3)nn2)c1
0.88 | 30.4 | – | – | Cc1cccc(-n2cc(-c3cccc(-c4nnn[nH]4)c3)nn2)c1
3.38 | 74.8 | – | – | O=[N+]([O-])c1ccc(-n2cc(-c3cccc([N+](=O)[O-])c3)nn2)cc1
1.02 | 43.7 | – | – | NC(=O)c1ccc(-c2cn(-c3cccc(C(N)=O)c3)nn2)cc1
0.86 | 82.3 | – | – | O=C(O)c1cccc(-c2cn(-c3cccc(C(=O)O)c3)nn2)c1
1.24 | 40.7 | – | – | Clc1cccc(-n2cc(-c3cccc(-c4nnn[nH]4)c3)nn2)c1
0.47 | 89.6 | – | – | O=C(O)c1ccc(-c2cn(-c3cccc(C(=O)O)c3)nn2)cc1
1.07 | 46.1 | – | – | NC(=O)c1ccc(-n2cc(-c3ccc([N+](=O)[O-])cc3)nn2)cc1
2.3 | 81 | 11.5 | – | O=[N+]([O-])c1cccc(-c2cn(-c3cccc([N+](=O)[O-])c3)nn2)c1
2.95 | 77.7 | 38.5 | – | CSc1cccc(-n2cc(-c3cccc([N+](=O)[O-])c3)nn2)c1
1.53 | 21.9 | – | – | N#Cc1cccc(-c2cn(-c3cccc(I)c3)nn2)c1
– | 65.3 | – | – | NC(=O)c1cccc(-c2cn(-c3cccc(C(N)=O)c3)nn2)c1
1.07 | 96.3 | – | – | NC(=O)c1cccc(-n2cc(-c3cccc(C(=O)O)c3)nn2)c1
2.1 | 59.4 | – | – | N#Cc1cccc(-c2cn(-c3cccc([N+](=O)[O-])c3)nn2)c1
2.5 | 60.4 | 8.8 | 0.7 | O=[N+]([O-])c1cccc(-c2cn(-c3cccc(Cl)c3)nn2)c1
1.02 | – | – | – | NC(=O)c1ccc(-c2cn(-c3ccc([N+](=O)[O-])cc3)nn2)cc1
2.08 | 64.5 | – | – | NC(=O)c1ccc(-n2cc(-c3cccc([N+](=O)[O-])c3)nn2)cc1
– | – | – | 10.2 | Cc1c(-c2cnccn2)ssc1=S
1.69 | 49.7 | – | – | Cc1cccc(-n2cc(-c3cccc(C#N)c3)nn2)c1
0.99 | 81.3 | – | – | O=C(O)c1ccc(-n2cc(-c3ccc([N+](=O)[O-])cc3)nn2)cc1

fold change (FC) [1] | inhibition [2] [%] | EC50 (Keap1/Nrf2) [µM] | CD [3] [µM] | Compound
0.91 | 87.6 | – | – | NC(=O)c1ccc(-n2cc(-c3cccc(C(=O)O)c3)nn2)cc1
1.31 | 39.6 | – | – | CCOc1cccc(-n2cc(-c3cccc(-c4nnn[nH]4)c3)nn2)c1
2.48 | 69.3 | 11.3 | – | CCOc1cccc(-n2cc(-c3cccc([N+](=O)[O-])c3)nn2)c1
0.81 | 70.7 | – | – | NC(=O)c1cccc(-c2cn(-c3ccc(C(=O)O)cc3)nn2)c1
0.83 | 80.1 | 5 | > 10 | O=C(O)c1cccc(-n2cc(-c3cccc([N+](=O)[O-])c3)nn2)c1
– | 39.4 | – | – | O=C(O)c1ccc(-n2cc(-c3cccc([N+](=O)[O-])c3)nn2)cc1
1.06 | 87.5 | – | – | O=C(O)c1ccc(-c2cn(-c3cccc([N+](=O)[O-])c3)nn2)cc1
0.86 | 76.5 | – | – | NC(=O)c1ccc(-n2cc(-c3ccc(C(=O)O)cc3)nn2)cc1
1.92 | 58.8 | – | – | N#Cc1cccc(-c2cn(-c3cccc(C#N)c3)nn2)c1
2.54 | 66.9 | 22.6 | – | O=[N+]([O-])c1cccc(-c2cn(-c3cccc(C(F)(F)F)c3)nn2)c1
1.33 | 2.34 | – | – | NC(=O)c1ccc(-c2cn(-c3cccc([N+](=O)[O-])c3)nn2)cc1
0.66 | 61 | – | – | O=C(O)c1cccc(-n2cc(-c3ccc([N+](=O)[O-])cc3)nn2)c1
1.05 | 48 | – | – | NC(=O)c1cccc(-c2cn(-c3ccc([N+](=O)[O-])cc3)nn2)c1
0.98 | – | – | – | NC(=O)c1ccc(-c2cn(-c3ccc(C(N)=O)cc3)nn2)cc1
1.75 | 71.1 | – | – | O=[N+]([O-])c1cccc(-n2cc(-c3cccc(-c4nnn[nH]4)c3)nn2)c1
2.24 | 67.2 | 15 | – | O=[N+]([O-])c1cccc(-c2cn(-c3ccc4c(c3)OCO4)nn2)c1
0.85 | 63.8 | – | – | O=C(O)c1cccc(-c2cn(-c3cccc([N+](=O)[O-])c3)nn2)c1
0.9 | 77.3 | – | – | O=C(O)c1ccc(-c2cn(-c3ccc(C(=O)O)cc3)nn2)cc1
